The IC50 is the concentration that inhibits the measured activity by half.

Experiment [1] concerns SMMC-7721. In words: Cytotoxicity against human SMMC7721 cells after 48 hrs by MTT assay. Type of experiment: functional, cell-based. In outline:
(§1)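 Cells seeded at 5000 to 10 000 per well, exposed to compounds at a range of concentrations for 48 h at 37 °C. MTT then added for 4 h at 37 °C under 5% CO2. Formazan dissolved in 10% SDS and absorbance read at 595 nm. Each concentration tested in triplicate. IC50 derived by the Reed and Muench method, with cisplatin as positive control.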

Experiment [2] has as its system MCF7. Nature of the experiment: Cytotoxicity against human MCF7 cells after 48 hrs by MTT assay. In kind it is functional, cell-based. The method in brief: as §1
(Formazan colour is commonly taken as a measure of viable cells.)

For experiment [3], the system named is A549. Nature of the experiment: Cytotoxicity against human A549 cells after 48 hrs by MTT assay. In kind it is functional, cell-based. The method in brief:
as §1

Experiment [4] has as its system SW480. In words: Cytotoxicity against human SW480 cells after 48 hrs by MTT assay. In kind it is functional, cell-based. The method in brief: as §1
Experiment [5] can be described thus: Cytotoxicity against human HL60 cells after 48 hrs by MTT assay. In kind it is functional, cell-based, HL-60. In outline: as §1
[6] abbreviates: Homo sapiens, SMMC-7721, 48 h, read-out: IC50.
Where [7] appears, read: Homo sapiens, MCF7, 48 h, read-out: IC50.
The mark [8] stands for this setting: Homo sapiens, A549, 48 h, read-out: IC50.
Where [9] appears, read: Homo sapiens, SW480, 48 h, read-out: IC50.
Setting [10] is: Homo sapiens, HL-60, 48 h, read-out: IC50.

Bounds are passed on as bounds.

Take `C=C1C(=O)[C@]23[C@H](O)[C@H]1CC[C@H]2[C@@]12CO[C@]3(O)[C@@H](O)[C@@H]1C(C)(C)CC[C@@H]2O` [ORIDONIN]: the IC50 in experiment [1] (setting [6]), in experiment [2] (setting [7]), in experiment [3] (setting [8]), in experiment [4] (setting [9]) and in experiment [5] (setting [10]) was 7.2 µM in each case.

As to `C=C1C(=O)[C@]23[C@H](O)[C@H]1CC[C@H]2[C@@]12C=N[C@@]3(O)[C@@H](O)[C@@H]1C(C)(C)CC[C@@H]2O`, the half-maximal inhibitory concentration (IC50) in experiment [1] (setting [6]), in experiment [2] (setting [7]), in experiment [3] (setting [8]), in experiment [4] (setting [9]) and in experiment [5] (setting [10]) was above 40 µM throughout.

As for `C=C1C(=O)OC2CC1C[C@H]1[C@@H]2[C@@]23C=NC1(O)[C@@H](O)[C@@H]2C(C)(C)CC[C@@H]3O`, the IC50 entry in experiment [1] (smmc-7721), in experiment [2] (mcf7), in experiment [3] (a549), in experiment [4] (sw480) and in experiment [5] (hl-60) was “Not Active” in each case.

In the case of `C=C1C(=O)O[C@H]2C[C@@H]1C[C@H]1[C@@H]2[C@@]23C(OC)O[C@@]1(O)[C@@H](O)[C@@H]2C(C)(C)CC[C@@H]3O` (stereo not given in full), the IC50 result in experiment [1] (smmc-7721), in experiment [2] (mcf7), in experiment [3] (a549), in experiment [4] (sw480) and in experiment [5] (hl-60) was “Active” throughout.

For the origin of these results see ChEMBL document CHEMBL3421599, “Diterpene alkaloids with an aza-ent-kaurane skeleton from Isodon rubescens” (J Nat Prod, 2015).
